Test results as given in ChEMBL document CHEMBL1144887, “Indanylidenes. 1. Design and synthesis of (E)-2-(4,6-difluoro-1-indanylidene)acetamide, a potent, centrally acting muscle relaxant with antiinflammatory and analgesic activity” (J Med Chem, 2003).

Legend:
Type in all cases: functional
[1] = tested on: Mus musculus; assay: Effective dose required for muscle relaxation by intraperitoneal administration in mouse using Straub-tail (ST) assay; settings: for ED50: ip
Method in brief: (§1)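 Mouse morphine-induced Straub tail assay, scoring inhibition of sacro-coccygeus dorsalis contraction. Dosed ip or po, generally at a minimum of three doses with N = 6 animals per dose group.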

[2] = tested on: Mus musculus; assay: (§2) Percent effect profile muscle relaxation at 100 mg/kg by intraperitoneal administration in mouse using Straub-tail (ST) assay; settings: ip
Method in brief: (§3)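 Mouse morphine-induced Straub tail assay, scoring inhibition of sacro-coccygeus dorsalis contraction. Single ip dose of 100 mg/kg; percent effect reported. Compounds above 50% inhibition were then tested orally.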

[3] = tested on: Rattus norvegicus; assay: Antiinflammatory activity in cells using Carrageenan pleurisy assay by oral administration
Method in brief: (§4)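 Rat carrageenan pleurisy, 3 h. Compounds given orally, with separate read-outs for pleural cell counts and edema. ED50 reported in mg/kg po. Each compound tested two or three times; average variation approximately 10%.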

[4] = tested on: Rattus norvegicus; assay: Antiinflammatory activity in cells by Carrageenan pleurisy assay by oral administration at 20 mg/kg.
Method in brief: (§5)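 Rat carrageenan pleurisy, 3 h. Single oral dose of 20 mg/kg, with separate read-outs for pleural cell counts and edema as percent inhibition. Each compound tested two or three times; average variation approximately 10%.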

[5] = tested on: Rattus norvegicus; assay: Antiinflammatory activity in edema by Carrageenan pleurisy assay by oral administration at 20 mg/kg.; method in brief: as §5
[6] = tested on: Rattus norvegicus; assay: Effective dose required for analgesic activity by trypsin-induced hyperalgesia assay at 20 mg/kg by oral administration in rats
Method in brief: (§6)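 Rat trypsin-induced hyperalgesia (mild analgesia) with oral dosing. ED50 reported in mg/kg po. Each compound tested two or three times; average variation approximately 5%.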

[7] = tested on: Mus musculus; assay: as §2; settings: ip; method in brief: as §3; remark: listed apart in the source
[8] = tested on: Mus musculus; assay: Effective dose required for muscle relaxation by oral administration in mouse using Straub-tail (ST) assay.; method in brief: as §1
[9] = tested on: Mus musculus; assay: Sedation caused by oral administration was estimated using rotarod (RR) assay.
Method in brief: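 Mouse rotorod test for sedation, oral dosing, generally at a minimum of three doses with N = 6 animals per dose group.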

[10] = organism: Mus musculus; assay: Ratio of rotarod to Straub-tail activity, which indicates the dose exhibiting muscle relaxant activity versus that producing sedation.
Method in brief: (§7)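 Ratio of rotorod ED50 (po) to Straub tail ED50 (po), both measured in mice with oral dosing. Indicates separation between the muscle-relaxant dose and the sedating dose.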

[11] = tested on: Rattus norvegicus; assay: Percent inhibition for analgesic activity by trypsin-induced hyperalgesia assay at 20 mg/kg by oral administration in rats.
Method in brief: (§8)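 Rat trypsin-induced hyperalgesia (mild analgesia). Percent inhibition at a single oral dose of 20 mg/kg. Each compound tested two or three times; average variation approximately 5%.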

[12] = tested on: Rattus norvegicus; assay: Percent inhibition for analgesic activity by trypsin-induced hyperalgesia assay at 20 mg/kg by oral administration in rats; method in brief: as §8
[13] = tested on: Rattus norvegicus; assay: Antiinflammatory activity in edema by Carrageenan pleurisy assay by oral administration; method in brief: as §4
[14] = tested on: Rattus norvegicus; assay: Percent inhibition for analgesic activity by trypsin-induced hyperalgesia assay at 20 mg/kg by oral administration in rats; ND is no data.; method in brief: as §8
[15] = Effective dose required to produce analgesic activity in the adjuvant arthritis hyperalgesia assay by oral administration
[16] = Effective dose required to produce analgesic activity in the phalanges algesia assay by oral administration
[17] = Effective dose required to produce analgesic activity in the trypsin hyperalgesia assay by oral administration; method in brief: as §6
[18] = organism: Mus musculus; assay: Ratio of rotarod to straub tail activity, which indicates the dose exhibiting muscle relaxant activity versus that producing sedation; method in brief: as §7

Compound | inhibition in vivo at 100 mg/kg [2] [%] | ED50 [3] [mg/kg] | inhibition in vivo at 20 mg/kg [4] [%] | inhibition in vivo at 20 mg/kg [5] [%] | ED50 [6] [mg/kg] | ED50 [8] [mg/kg] | ED50 [9] [mg/kg] | inhibition in vivo at 20 mg/kg [11] [%] | also measured
NC(=O)/C=C1/CCc2ccccc21 |  |  |  |  |  |  |  |  | ED50 [1]: 44 mg/kg
O=C(/C=C1\CCc2ccc(F)cc21)Nc1ccccc1 | 83 | 8 |  |  |  |  |  |  | 
NC(=O)/C=C1\CCc2c(F)ccc(F)c21 |  |  | 67 | 67 | 8 | 56 | 89 | 83 | inhibition in vivo at 100 mg/kg [7]: 100%; Ratio [10]: 1.6
O=C(/C=C1\CCc2ccc(F)cc21)NC1CCC1 | 100 |  | 4 | 0 |  | > 100 |  |  | inhibition in vivo at 20 mg/kg [12]: 17%
Cc1cccc2c1CC/C2=C\C(N)=O |  |  | 15 | 13 |  | > 100 |  | 25 | Inhibition [1]: 100%
CC(C)NC(=O)/C=C1\CCc2ccc(F)cc21 |  |  | 45 | 71 | 9 | 96 | > 100 | 83 | inhibition in vivo at 100 mg/kg [7]: 100%
NC(=O)/C=C1\CCc2ccc(Cl)cc21 |  | 27 |  |  |  | 98 | 221 |  | ED50 [13]: 33 mg/kg; ED50 [1]: 40 mg/kg; Ratio [10]: 2
O=C(/C=C1\CCc2ccc(F)cc21)NC1CCCC1 | 0 | 14 |  |  |  |  |  |  | ED50 [13]: 11 mg/kg; inhibition in vivo at 20 mg/kg [12]: 6%
NC(=O)/C=C1\CCc2cc(Cl)ccc21 | 0 |  | 30 | 29 | 30 |  |  | 42 | 
O=C(/C=C1\CCc2ccc(F)cc21)NCc1ccccc1 | 17 | 16 |  |  |  |  |  |  | ED50 [13]: 8 mg/kg; inhibition in vivo at 20 mg/kg [12]: 8%
Cc1ccc2c(c1)/C(=C/C(N)=O)CC2 |  |  |  |  |  |  |  |  | inhibition in vivo at 100 mg/kg [7]: 33%; inhibition in vivo at 20 mg/kg [14]: 14%
COc1ccc2c3c1O[C@H]1[C@@H](O)C=C[C@H]4[C@@H](C2)N(C)CC[C@@]341 [CODEINE] |  |  |  |  |  |  |  |  | ED50 [15]: 25 mg/kg; ED50 [16]: 27 mg/kg; ED50 [17]: 33 mg/kg
NC(=O)/C=C1\CCc2ccccc21 |  |  |  |  | 9 | 108 | 164 | 88 | Ratio [18]: 1.5; ED50 [1]: 31 mg/kg
